Measured values published in ChEMBL document CHEMBL3352462, “Aldosterone synthase inhibitors as promising treatments for mineralocorticoid dependent cardiovascular and renal diseases” (J Med Chem, 2014).

Key:
Homo sapiens [1] = organism: Homo sapiens; assay: Decrease in diastolic blood pressure in hypertension patient at 50 mg, bid for 8 weeks; assay type: functional, Artery
Homo sapiens [2] = organism: Homo sapiens; assay: Increase in aldosterone level in sodium depleted healthy human urine; assay type: functional
Homo sapiens [3] = organism: Homo sapiens; assay: Increase in aldosterone level in sodium depleted healthy human plasma; assay type: functional
Homo sapiens [4] = organism: Homo sapiens; assay: Increase in aldosterone level in primary aldosteronism patient plasma at 50 mg, bid for 31 days; assay type: functional
[5] = target: T1, Cytochrome P450 11B2, mitochondrial (Homo sapiens, UniProt P19099); assay: Inhibition of human aldosterone synthase expressed in V79 MZ cells assessed as inhibition of aldosterone synthesis; assay type: cell-based, V79MZ
T1 sequence (P19099 whole entry): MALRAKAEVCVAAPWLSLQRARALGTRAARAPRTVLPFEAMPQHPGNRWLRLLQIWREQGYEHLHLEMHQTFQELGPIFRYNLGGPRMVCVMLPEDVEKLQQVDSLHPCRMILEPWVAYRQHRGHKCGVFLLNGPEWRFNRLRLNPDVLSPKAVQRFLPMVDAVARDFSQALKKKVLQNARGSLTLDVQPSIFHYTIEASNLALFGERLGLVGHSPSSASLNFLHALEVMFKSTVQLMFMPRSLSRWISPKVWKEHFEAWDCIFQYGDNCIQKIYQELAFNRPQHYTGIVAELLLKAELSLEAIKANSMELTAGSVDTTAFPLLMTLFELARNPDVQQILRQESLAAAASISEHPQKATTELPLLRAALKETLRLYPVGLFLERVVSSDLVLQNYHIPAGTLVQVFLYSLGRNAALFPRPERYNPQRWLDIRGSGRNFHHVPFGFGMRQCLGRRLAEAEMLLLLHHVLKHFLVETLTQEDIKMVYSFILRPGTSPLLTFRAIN

Homo sapiens [6] = organism: Homo sapiens; assay: Selectivity ratio of IC50 for human CYP11B1 to IC50 for human CYP11B2
Summary of the method: (§1)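 Whole-cell assay in V79MZ (Chinese hamster lung fibroblast) cells stably expressing human CYP11B2; a parallel line stably expressing human CYP11B1 gives the counter-target IC50. Selectivity is expressed as the CYP11B1/CYP11B2 IC50 ratio.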

[7] = target: T1, Cytochrome P450 11B2, mitochondrial; assay: Inhibition of human CYP11B2 expressed in G402 cells; assay type: cell-based, G-402
[8] = target: T1, Cytochrome P450 11B2, mitochondrial; assay: Inhibition of human aldosterone synthase by cell based assay
[9] = Tmax in sodium depleted healthy human; conditions: in vivo
[10] = Elimination half life in sodium depleted healthy human; conditions: in vivo
[11] = target: T1, Cytochrome P450 11B2, mitochondrial; assay: Inhibition of human CYP11B2 expressed in NCI-H295R cells assessed as reduction in aldosterone formation; assay type: cell-based
[12] = target: T1, Cytochrome P450 11B2, mitochondrial; assay: Inhibition of human aldosterone synthase
[13] = target: T2, Cytochrome P450 11B1, mitochondrial (Homo sapiens, UniProt P15538); assay: Inhibition of human CYP11B1 expressed in NCI-H295R cells at 100 nM; assay type: cell-based
T2 sequence (P15538 whole entry): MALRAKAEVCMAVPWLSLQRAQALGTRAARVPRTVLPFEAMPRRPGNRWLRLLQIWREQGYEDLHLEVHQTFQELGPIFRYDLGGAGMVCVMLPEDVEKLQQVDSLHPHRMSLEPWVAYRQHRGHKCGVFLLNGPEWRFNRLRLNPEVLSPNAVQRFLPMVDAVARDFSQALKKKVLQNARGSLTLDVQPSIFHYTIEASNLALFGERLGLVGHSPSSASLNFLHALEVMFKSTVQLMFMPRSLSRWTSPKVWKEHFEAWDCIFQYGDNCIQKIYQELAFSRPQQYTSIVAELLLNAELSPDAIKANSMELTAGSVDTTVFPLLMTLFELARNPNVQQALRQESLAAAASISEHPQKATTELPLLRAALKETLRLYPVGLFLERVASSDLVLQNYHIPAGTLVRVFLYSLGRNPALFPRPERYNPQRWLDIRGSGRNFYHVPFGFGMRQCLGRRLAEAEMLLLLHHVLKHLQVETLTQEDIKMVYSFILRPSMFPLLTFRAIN

[14] = target: T1, Cytochrome P450 11B2, mitochondrial; assay: Inhibition of human aldosterone synthase expressed in V79 MZ cells; assay type: cell-based, V79MZ; summary of the method: as §1
[15] = target: T3, Cytochrome P450 11B2, mitochondrial (Rattus norvegicus, UniProt P30099); assay: Inhibition of aldosterone synthase in rat adrenal assessed as decrease in aldosterone level at 100 uM
T3 sequence (P30099 whole entry): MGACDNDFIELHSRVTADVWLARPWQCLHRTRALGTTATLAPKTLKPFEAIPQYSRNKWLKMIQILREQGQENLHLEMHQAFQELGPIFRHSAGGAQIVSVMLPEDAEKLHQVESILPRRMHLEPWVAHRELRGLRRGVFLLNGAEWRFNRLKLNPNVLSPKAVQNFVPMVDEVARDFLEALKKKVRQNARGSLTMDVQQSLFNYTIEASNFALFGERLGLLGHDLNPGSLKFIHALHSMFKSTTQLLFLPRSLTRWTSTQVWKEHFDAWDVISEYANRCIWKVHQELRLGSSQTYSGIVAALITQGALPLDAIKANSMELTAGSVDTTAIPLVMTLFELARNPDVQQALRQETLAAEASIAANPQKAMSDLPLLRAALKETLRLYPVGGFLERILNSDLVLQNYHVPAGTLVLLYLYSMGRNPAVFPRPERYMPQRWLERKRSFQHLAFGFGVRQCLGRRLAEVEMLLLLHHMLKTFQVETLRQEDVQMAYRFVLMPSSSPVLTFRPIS

[16] = target: T3, Cytochrome P450 11B2, mitochondrial; assay: Inhibition of aldosterone synthase in rat adrenal assessed as decrease in 18-OH-corticosterone level at 100 uM
Rattus norvegicus [17] = assay: Decrease in aldosterone level Wistar rat plasma at 4 mg/kg, po measured after 2 hrs by radioimmunoassay; assay type: functional
Rattus norvegicus [18] = assay: Decrease in corticosterone level Wistar rat plasma at 4 mg/kg, po measured after 2 hrs by radioimmunoassay; assay type: functional
[19] = target: T1, Cytochrome P450 11B2, mitochondrial; assay: Inhibition of human aldosterone synthase in homogenized rat glomerulosa tissue
Cytochrome P450 1A2 = target: T4, Cytochrome P450 1A2 (Homo sapiens, UniProt P05177); assay: Inhibition of CYP1A2 (unknown origin); assay type: ADME
T4 sequence (P05177 whole entry): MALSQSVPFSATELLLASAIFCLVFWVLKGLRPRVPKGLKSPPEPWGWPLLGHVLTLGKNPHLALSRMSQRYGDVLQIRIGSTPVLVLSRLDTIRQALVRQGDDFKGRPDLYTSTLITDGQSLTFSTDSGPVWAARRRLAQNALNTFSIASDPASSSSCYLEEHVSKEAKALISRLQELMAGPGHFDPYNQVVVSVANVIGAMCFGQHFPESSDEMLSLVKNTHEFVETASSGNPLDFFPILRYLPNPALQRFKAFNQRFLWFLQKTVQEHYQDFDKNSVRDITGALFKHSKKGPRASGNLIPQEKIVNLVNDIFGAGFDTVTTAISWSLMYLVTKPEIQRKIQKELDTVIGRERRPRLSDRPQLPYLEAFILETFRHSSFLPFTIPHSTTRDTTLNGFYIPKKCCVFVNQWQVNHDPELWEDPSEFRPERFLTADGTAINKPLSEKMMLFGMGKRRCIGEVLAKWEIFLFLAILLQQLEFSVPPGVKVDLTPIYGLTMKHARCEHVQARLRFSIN

Rattus norvegicus [20] = assay: Decrease in myocardial fibrosis in SHR rat at 1.2 mg/kg/day, po; conditions: Myocardium, read-out: INH

COC(=O)[C@@H]1CC2=CC(=O)CC[C@]2(C)[C@@]23O[C@@H]2C[C@@]2(C)[C@@H](CC[C@@]24CCC(=O)O4)[C@H]13 [EPLERENONE] gave an Activity (Homo sapiens [1]) of -7.9 mmHg, an Activity (Homo sapiens [2]) of 88% and an Activity (Homo sapiens [3]) of 38%. The Activity (Homo sapiens [4]) was 89%.
For CN[C@@H]1C[C@H]2O[C@@](C)([C@@H]1OC)n1c3ccccc3c3c4c(c5c6ccccc6n2c5c31)C(=O)NC4 [STAUROSPORINE], the IC50 [5] was 11 nM.
For CC1(C)c2cc(Cl)ccc2C(=O)N1c1cncc(C2CCCN(S(C)(=O)=O)C2)n1 (stereo not drawn), the Ratio IC50 (Homo sapiens [6]) was 589 and the IC50 [7] was 2.8 nM.
With Oc1ccc2c(c1)CC(Cc1ccncc1)C2 (stereo not drawn) the Ratio IC50 (Homo sapiens [6]) was < 5 and the IC50 [8] was 59 nM.
For N#Cc1ccc([C@H]2CCc3cncn32)c(F)c1 [OSILODROSTAT], the Tmax [9] was 1 h and the half-life [10] was 4 h.
For Cn1c(=O)oc2cc(-c3cncc(C(O)C(F)(F)F)c3)ccc21 (stereo not drawn), the IC50 [11] was 1.4 nM.
CCOC(=O)c1cncn1C1c2ccccc2C(=O)OC1(C)C (stereo not drawn) gave an IC50 [12] of 3 nM and an inhibition at 0.1 µM [13] of 94%.
With Cc1cncc(-c2cc3n(n2)CCC(=O)N3)c1 the IC50 [14] was 2.2 nM and the Ratio IC50 (Homo sapiens [6]) was 128.
In the case of COc1cccc2c1CCC1C(c3cnc[nH]3)C21 (stereo not drawn), the Ratio IC50 (Homo sapiens [6]) is reported as 2 and the IC50 [8] is reported as 41 nM.
With CC(=O)S[C@@H]1CC2=CC(=O)C=C[C@]2(C)[C@H]2CC[C@@]3(C)[C@@H]([C@@H]4C[C@@H]4[C@@]34CCC(=O)O4)[C@H]12 [MESPIRENONE] the inhibition at 100 µM [15] was > 40% and the inhibition at 100 µM [16] was > 40%.
Work on CCS(=O)(=O)NCc1cncc(-c2c(C)c3ccccc3n2C)c1 yielded a Ratio IC50 (Homo sapiens [6]) of 322.
Compound N#Cc1ccc2c(c1)C1(CCC2)OCCn2cncc21 (stereo not drawn) has an inhibition in vivo at 4 mg/kg (Rattus norvegicus [17]) of 82% and an inhibition in vivo at 4 mg/kg (Rattus norvegicus [18]) of 15%.
With CSc1ccc(C2CCCn3cncc32)cc1 (stereo not drawn) the inhibition in vivo at 4 mg/kg (Rattus norvegicus [17]) was 62%.
For Cc1ccncc1-c1cc(F)c2c(c1)CCc1nnc(C)n1-2, the Ratio IC50 (Homo sapiens [6]) was 421.
With CCS(=O)(=O)N(Cc1cncc(-c2cccc(Cl)c2Cl)c1)C1CC1 the IC50 [11] was 5 nM.
In the case of Cn1c(-c2cncc3ccccc23)nc2ccc(F)c(F)c21, the Ratio IC50 (Homo sapiens [6]) is reported as > 1000.
With c1ccc2c(-c3cccc4cncn34)cccc2c1 the IC50 [19] was 50 nM.
With c1cncc(C2CCCCCCC2)c1 the Ratio IC50 (Homo sapiens [6]) was 50 and the IC50 (Cytochrome P450 1A2) was > 100000 nM.
In the case of CC(O)c1c(F)cncc1-c1cc2cc(Cl)c(F)cc2o1 (stereo not drawn), the Ratio IC50 (Homo sapiens [6]) is reported as 427 and the IC50 [11] is reported as 2.5 nM.
Work on N#Cc1ccc([C@H]2CCCc3cncn32)cc1 [DEXFADROSTAT] yielded an inhibition in vivo at 1.2 mg/kg/day (Rattus norvegicus [20]) of 50%.
